Laboratory results as given in the RNAGym collection of RNA variant scans (doi:10.1126/science.aae0568).
Variants at the floor of the assay were thinned out.

B1: tRNA (parent)
chain: GUUCCGUUGGCGUAAUGGUAACGCGUCUCCCUCCUAAGGAGAAGACUGCGGGUUCGAGUCCCGUACGGAACG

Variants of: B1
Assay: yeast fitness relative to wild type (ratio to wild type); higher = fitter; tRNA-Arg(CCU), competitive growth, 37 C, YPD
How it was run: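 Amplicons of the tRNA-Arg(CCU) gene were sequenced, 100-nucleotide paired-end, from the start population and from each end population of a pooled yeast competition. The competition, in six parallel replicates, lasted 24 hours in YPD at 37°C. Fitness relative to wild type was calculated from changes in genotype frequencies. Genotypes had to have ≥ 100 starting reads, and estimates < 0.5 were set to 0.5.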
U3A C31A C34A A37C G68C showed a yeast fitness of at most 0.5.
Work on U3A C31G A43U C60G A65C G67C yielded a yeast fitness of 0.664.
For U3A C31G C66U, the yeast fitness was 0.641.
For U3A C31U, the yeast fitness was 1.02.
For U3A C31U A36C, the yeast fitness was 0.571.
In the case of U3A C31U A36C A65U, the yeast fitness is reported as at most 0.5.
Work on U3A C31U A40C G48A G68C yielded a yeast fitness of at most 0.5.
U3A C31U A45U G68C gave a yeast fitness of at most 0.5.
With U3A C31U G52A the yeast fitness was 0.614.
With U3A C31U G63C G67C A69U the yeast fitness was 0.558.
Work on U3A C31U U47C yielded a yeast fitness of 0.871.
In the case of U3A C31U U53A, the yeast fitness is reported as 0.518.
Variant U3A C33G C34G U35A G44A has a yeast fitness of 0.556.
Work on U3A C33U A43C yielded a yeast fitness of at most 0.5.
U3A C33U A45C gave a yeast fitness of at most 0.5.
U3A C33U U59C showed a yeast fitness of at most 0.5.
Variant U3A C34A C60U has a yeast fitness of at most 0.5.
In the case of U3A C34G A45G, the yeast fitness is reported as 0.537.
U3A C34U A43G C49A G52A gave a yeast fitness of at most 0.5.
With U3A C46A the yeast fitness was 1.05.
With U3A C46A C66U the yeast fitness was 0.734.
U3A C46A G56A showed a yeast fitness of 0.713.
For U3A C46A G63A A69C, the yeast fitness was 0.731.
Work on U3A C46G U47C yielded a yeast fitness of 0.675.
In the case of U3A C46U A69C, the yeast fitness is reported as 0.76.
Work on U3A C46U C49U U53C yielded a yeast fitness of at most 0.5.
Variant U3A C46U G48A has a yeast fitness of 0.695.
With U3A C46U G56C A69U the yeast fitness was at most 0.5.
U3A C49A A69U showed a yeast fitness of 0.558.
U3A C49A U53G A57U showed a yeast fitness of 0.798.
U3A C49U A65G gave a yeast fitness of 0.711.
U3A C49U C60U A70G gave a yeast fitness of 0.551.
With U3A C49U G63A the yeast fitness was 0.764.
For U3A C55U G56C, the yeast fitness was at most 0.5.
Work on U3A C55U G68C yielded a yeast fitness of 0.573.
U3A C60A C61U A69U gave a yeast fitness of 0.597.
In the case of U3A C60U C66G, the yeast fitness is reported as 0.658.
Variant U3A C61A has a yeast fitness of 0.778.
U3A C61G showed a yeast fitness of 0.767.
With U3A C61U G67A the yeast fitness was 0.562.
In the case of U3A C62U, the yeast fitness is reported as 0.961.
With U3A C66G G68C the yeast fitness was 0.623.
With U3A C66U the yeast fitness was 0.891.
U3A G6A showed a yeast fitness of 0.981.
Work on U3A G6A A37C C55G G58C yielded a yeast fitness of at most 0.5.
Variant U3A G6A U16A C24G A37U C49U C62U has a yeast fitness of 0.61.
With U3A G6C A20U A36U the yeast fitness was 0.571.
Variant U3A G6C C34G G38C A45G U59G has a yeast fitness of at most 0.5.
For U3A G6C C55U G63A, the yeast fitness was at most 0.5.
With U3A G6U G12C C22A C55G the yeast fitness was at most 0.5.
U3A G9A A14C C55U A70G showed a yeast fitness of at most 0.5.
With U3A G9A A14G C49U the yeast fitness was at most 0.5.
U3A G9A A15C C27U A57U C62A showed a yeast fitness of 0.667.
In the case of U3A G9A A20G, the yeast fitness is reported as 0.665.
U3A G9A C29U gave a yeast fitness of 0.751.
In the case of U3A G9A G48A, the yeast fitness is reported as 0.621.
Variant U3A G9A U19A C61G has a yeast fitness of at most 0.5.
U3A G9A U28G gave a yeast fitness of at most 0.5.
U3A G9C A20C A21C G25A G56A U64C showed a yeast fitness of 0.73.
For U3A G9C A20G C29A, the yeast fitness was at most 0.5.
Work on U3A G9C A20G C29A G67U yielded a yeast fitness of 0.633.
In the case of U3A G9C A65C, the yeast fitness is reported as at most 0.5.
U3A G9C C24G C30U C34A G51A showed a yeast fitness of at most 0.5.
U3A G9C C27G gave a yeast fitness of at most 0.5.
Work on U3A G9C C33G A42U A43U A65C G68C yielded a yeast fitness of at most 0.5.
U3A G9C C34U gave a yeast fitness of 0.548.
With U3A G9C G39A C55U A70C the yeast fitness was at most 0.5.
For U3A G9C G56C, the yeast fitness was at most 0.5.
Variant U3A G9C G67C has a yeast fitness of at most 0.5.
For U3A G10A C27U A40U, the yeast fitness was at most 0.5.
Variant U3A G10A C30U C60G has a yeast fitness of at most 0.5.
With U3A G10C A36U A40C the yeast fitness was at most 0.5.
U3A G10C A36U A40C A65G showed a yeast fitness of at most 0.5.
Variant U3A G10C A36U A40C C60G A70G has a yeast fitness of at most 0.5.
In the case of U3A G10C C24G A37U G38A G48C, the yeast fitness is reported as at most 0.5.
U3A G12A A14U C46A showed a yeast fitness of at most 0.5.
U3A G12A A20C C29G G67A showed a yeast fitness of at most 0.5.
In the case of U3A G12A C24G C29U A36G, the yeast fitness is reported as at most 0.5.
For U3A G12A C24U A45U U64C, the yeast fitness was at most 0.5.
For U3A G12A C46G, the yeast fitness was 0.657.
Work on U3A G12A U19A yielded a yeast fitness of 0.763.
With U3A G12C A21C A36C G68C the yeast fitness was at most 0.5.
In the case of U3A G12C G58A, the yeast fitness is reported as 0.579.
